≈ marks a conversion by molar mass, not a printed value. Calls of active or inactive are those of the source. The calls are words filed in the database; no cut-off is given here.
Key:
Candida albicans = assay: Antimicrobial activity against Candida albicans ATCC 10231 by micro broth dilution method; assay type: functional
Outline: (§1)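 Endpoint is the minimal inhibitory concentration (MIC), reported as the mean of three independent experiments. Reference drugs were ciprofloxacin for the bacteria and amphotericin B for the fungi. E. coli ATCC 25922 and P. aeruginosa ATCC 27853 were tested in a panel with B. subtilis ATCC 6633 and S. aureus ATCC 25923.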

Bacillus subtilis = assay: Antimicrobial activity against Bacillus subtilis ATCC 6633 by micro broth dilution method; assay type: functional
Outline: (§2)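 Bacterial panel run against B. subtilis ATCC 6633 and S. aureus ATCC 25923. Read-out is minimal inhibitory concentration (MIC), reported as the mean of three independent experiments. Ciprofloxacin served as the reference antibacterial.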

[1] = Cytotoxicity against human BGC823 cells by MTT assay; assay type: functional, cell-based; conditions: BGC-823
Outline: (§3)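 MTT read-out measured on a microplate reader, with IC50 derived for each of the five lines (BGC-823, HepG2, H460, HeLa, HCT-116). Adriamycin was the positive control.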

HeLa = assay: Cytotoxicity against human HeLa cells by MTT assay; assay type: functional, cell-based; outline: as §3
Escherichia coli = assay: Antimicrobial activity against Escherichia coli ATCC 25922 by micro broth dilution method; assay type: functional, organism-based; outline: as §1
[2] = Cytotoxicity against human H460 cells by MTT assay; assay type: functional, cell-based; conditions: NCI-H460; outline: as §3
HCT-116 = assay: Cytotoxicity against human HCT116 cells by MTT assay; assay type: functional, cell-based; outline: as §3
Staphylococcus aureus = assay: Antimicrobial activity against Staphylococcus aureus ATCC 25923 by micro broth dilution method; assay type: functional; outline: as §2
Aspergillus niger = assay: Antimicrobial activity against Aspergillus niger ATCC 1015 by micro broth dilution method; assay type: functional
Outline: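 Antifungal MIC against A. niger, reported as the mean of three independent experiments. Amphotericin B served as the reference antifungal.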

Pseudomonas aeruginosa = assay: Antimicrobial activity against Pseudomonas aeruginosa ATCC 27853 by micro broth dilution method; assay type: functional, organism-based; outline: as §1
HepG2 = assay: Cytotoxicity against human HepG2 cells by MTT assay; assay type: functional, cell-based

| MIC (Aspergillus niger) [µg/mL] | SMILES | Activity (Candida albicans) | MIC (Bacillus subtilis) [µg/mL] | IC50 [1] [µM] | IC50 (HeLa) [µM] | Activity (Escherichia coli) | IC50 [2] [µM] | IC50 (HCT-116) [µM] | MIC (Staphylococcus aureus) [µg/mL] | Activity (Aspergillus niger) | Activity (Pseudomonas aeruginosa) | IC50 (HepG2) [µM] | Activity (Bacillus subtilis) | Activity (Staphylococcus aureus) |
| --- | --- | --- | --- | --- | --- | --- | --- | --- | --- | --- | --- | --- | --- | --- |
| – | CCC(C)CCCCc1cc(O)c(C)c(=O)o1 (centres undefined) | inactive | 16 (≈ 67.1 µM) | > 200 | > 200 | inactive | > 200 | > 200 | 16 (≈ 67.1 µM) | inactive | inactive | > 200 | – | – |
| – | COc1cccc2c1C(=O)c1c(O)c3c(c(O)c1C2=O)C[C@@](O)(C(=O)CO)C[C@@H]3O[C@H]1C[C@H](N)[C@H](O)[C@H](C)O1 [DOXORUBICIN] | – | – | 1.48 | 0.97 | – | 0.98 | 1.38 | – | – | – | – | – | – |
| – | Cc1c(O)cc(CCCC(C)C)oc1=O | inactive | 32 (≈ 152 µM) | > 200 | > 200 | inactive | > 200 | > 200 | 8 (≈ 38 µM) | inactive | inactive | > 200 | – | – |
| – | O=C(O)c1cn(C2CC2)c2cc(N3CCNCC3)c(F)cc2c1=O [CIPROFLOXACIN] | – | 0.12 (≈ 0.362 µM) | – | – | – | – | – | 0.5 (≈ 1.51 µM) | – | – | – | – | – |
| – | Cc1c(O)cc(CCCCC(C)(C)O)oc1=O | inactive | – | > 200 | > 200 | inactive | > 200 | > 200 | – | inactive | inactive | > 200 | inactive | inactive |
| – | COc1cc(CCCCC(C)(C)O)oc(=O)c1C | inactive | – | > 200 | > 200 | inactive | > 200 | > 200 | 128 (≈ 503 µM) | inactive | inactive | > 200 | inactive | – |
| – | CC(=O)C(C)CCCCc1cc(O)c(C)c(=O)o1 (centres undefined) | inactive | – | > 200 | > 200 | inactive | > 200 | > 200 | 128 (≈ 507 µM) | inactive | inactive | > 200 | inactive | – |
| 1 (≈ 1.08 µM) | C[C@@H]1[C@H](O)[C@@H](C)/C=C/C=C/C=C/C=C/C=C/C=C/C=C/[C@H](O[C@@H]2O[C@H](C)[C@@H](O)[C@H](N)[C@@H]2O)C[C@@H]2O[C@](O)(C[C@@H](O)C[C@@H](O)[C@H](O)CC[C@@H](O)C[C@@H](O)CC(=O)O[C@H]1C)C[C@H](O)[C@H]2C(=O)O [AMPHOTERICIN B] | – | – | – | – | – | – | – | – | – | – | – | – | – |
| – | Cc1c(O)cc(CCCCC(C)C)oc1=O | inactive | 4 (≈ 17.8 µM) | > 200 | > 200 | inactive | > 200 | > 200 | 4 (≈ 17.8 µM) | inactive | inactive | > 200 | – | – |
| – | Cc1c(O)cc(CCCCC(C)[C@H](C)O)oc1=O (some centres undefined) | inactive | 128 (≈ 503 µM) | > 200 | > 200 | inactive | > 200 | > 200 | 128 (≈ 503 µM) | inactive | inactive | > 200 | – | – |
